ChEMBL document CHEMBL1926628, “Febrifugine analogue compounds: synthesis and antimalarial evaluation” (Bioorg Med Chem, 2012)

Experiments:
Plasmodium falciparum [1] = assay: Antimalarial activity against chloroquine-resistant Plasmodium falciparum VS/1 infected in human A positive erythrocytes assessed as inhibition of [G-3H]-hypoxanthine uptake after 24 hrs by liquid scintillation counting; assay type: functional; settings: VS/1, 24 h
Plasmodium falciparum [2] = assay: Antimalarial activity against chloroquine-resistant Plasmodium falciparum K1 infected in human A positive erythrocytes assessed as inhibition of [G-3H]-hypoxanthine uptake after 24 hrs by liquid scintillation counting; assay type: functional, organism-based; settings: K1, 24 h
Plasmodium falciparum [3] = assay: Antimalarial activity against chloroquine-resistant Plasmodium falciparum TM6 infected in human A positive erythrocytes assessed as inhibition of [G-3H]-hypoxanthine uptake after 24 hrs by liquid scintillation counting; assay type: functional, organism-based; settings: TM6, 24 h
Plasmodium falciparum [4] = assay: Antimalarial activity against Plasmodium falciparum Dd2 infected in human A positive erythrocytes assessed as inhibition of [G-3H]-hypoxanthine uptake after 24 hrs by liquid scintillation counting; assay type: functional, organism-based; settings: Dd2, 24 h
Plasmodium falciparum [5] = assay: Antimalarial activity against chloroquine-sensitive Plasmodium falciparum 3D7 infected in human A positive erythrocytes assessed as inhibition of [G-3H]-hypoxanthine uptake after 24 hrs by liquid scintillation counting; assay type: functional, organism-based; settings: 3D7, 24 h
Plasmodium falciparum [6] = assay: Antimalarial activity against Plasmodium falciparum PH3 infected in human A positive erythrocytes assessed as inhibition of [G-3H]-hypoxanthine uptake after 24 hrs by liquid scintillation counting; assay type: functional, organism-based; settings: PH3, 24 h
Plasmodium falciparum [7] = assay: Antimalarial activity against Plasmodium falciparum TM4 infected in human A positive erythrocytes assessed as inhibition of [G-3H]-hypoxanthine uptake after 24 hrs by liquid scintillation counting; assay type: functional, organism-based; settings: TM4, 24 h
[8] = Acute toxicity in po dosed Sprague-Dawley rat assessed as maximum tolerated dose; assay type: organism-based; settings: in vivo
Plasmodium berghei [9] = assay: Antimalarial activity against blood stage of Plasmodium berghei NK65 infected in po dosed rat assessed as minimum curative dose; assay type: functional
Summary of the method: (§1)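 Rodents infected with blood-stage Plasmodium berghei NK65 were dosed by the route given in each line. Read-out was the minimum clearance dose (MCD), the lowest dose clearing parasites, reported in mg/kg. Method follows earlier reports.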

Plasmodium berghei [10] = assay: Antimalarial activity against blood stage of Plasmodium berghei NK65 infected in po dosed rat assessed as inhibition of parasite growth; assay type: functional
Summary of the method: (§2)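 Blood-stage Plasmodium berghei NK65 infection in rodents. Compounds were given by the route stated in each line. ED50 is the dose in mg/kg giving 50% parasite growth inhibition relative to the untreated blank control. Procedure follows earlier reports.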

[11] = Therapeutic index, ratio of MTD for Sprague-Dawley rat to MCD for blood stage of Plasmodium berghei NK65; settings: read-out: TI
Summary of the method: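 MCD (minimum clearance dose) comes from rodents infected with blood-stage P. berghei NK65, dosed orally except artesunate, which was given iv. MTD (maximum tolerated dose) comes from Sprague–Dawley rats. Both are in mg/kg. Therapeutic index is MTD divided by MCD.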

Rattus norvegicus = species on record: Rattus norvegicus; assay: Ratio of compound MTD to febrifugine MTD in Sprague-Dawley rat; assay type: ADME, organism-based; settings: in vivo
Plasmodium falciparum [12] = assay: Antimalarial activity against chloroquine-resistant Plasmodium falciparum FVO infected in Aotus monkey assessed as cure rate at 8 mg/kg, po qd for 3 days; assay type: functional
Summary of the method: (§3)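 Aotus monkeys carrying chloroquine-resistant P. falciparum FVO were dosed orally once daily for 3 days at 2, 4, 8 or 16 mg/kg/day. Dosing began the day after parasitemia reached approximately 5,000 organisms per mm³. Cure means parasitemia cleared with no recrudescence. Cure rate is animals cured over total tested.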

Plasmodium falciparum [13] = assay: Antimalarial activity against chloroquine-resistant Plasmodium falciparum FVO infected in Aotus monkey assessed as cure rate at 2 mg/kg, po qd for 3 days; assay type: functional; summary of the method: as §3
Plasmodium falciparum [14] = assay: Antimalarial activity against chloroquine-resistant Plasmodium falciparum FVO infected in Aotus monkey assessed as cure rate at 4 mg/kg, po qd for 3 days; assay type: functional; summary of the method: as §3
Plasmodium falciparum [15] = assay: Antimalarial activity against chloroquine-resistant Plasmodium falciparum FVO infected in Aotus monkey assessed as cure rate at 16 mg/kg, po qd for 3 days; assay type: functional; summary of the method: as §3
Plasmodium berghei [16] = assay: Antimalarial activity against blood stage of Plasmodium berghei NK65 infected in iv dosed rat assessed as inhibition of parasite growth; assay type: functional; summary of the method: as §2
Plasmodium berghei [17] = assay: Antimalarial activity against blood stage of Plasmodium berghei NK65 infected in iv dosed rat assessed as minimum curative dose; assay type: functional; summary of the method: as §1

Row | Structure (SMILES) | IC50 (Plasmodium falciparum [1]) [nM] | IC50 (Plasmodium falciparum [2]) [nM] | IC50 (Plasmodium falciparum [3]) [nM] | IC50 (Plasmodium falciparum [4]) [nM] | IC50 (Plasmodium falciparum [5]) [nM] | IC50 (Plasmodium falciparum [6]) [nM] | IC50 (Plasmodium falciparum [7]) [nM] | MTD [8] [mg/kg] | MCD (Plasmodium berghei [9]) [mg/kg] | ED50 (Plasmodium berghei [10]) [mg/kg] | selectivity ratio [11] | Ratio (Rattus norvegicus) | Activity (Plasmodium falciparum [12]) [%] | Activity (Plasmodium falciparum [13]) [%] | Activity (Plasmodium falciparum [14]) [%] | Activity (Plasmodium falciparum [15]) [%] | ED50 (Plasmodium berghei [16]) [mg/kg] | MCD (Plasmodium berghei [17]) [mg/kg]
1 | CCN(CC)Cc1cc(Nc2ccnc3cc(Cl)ccc23)ccc1O | 8.7 | 21.2 | 7.5 | 9.1 | 4.9 | 15.9 | 15.2 | – | – | – | – | – | – | – | – | – | – | –
2 | O=C(Cn1cnc2ccccc2c1=O)[C@H]1NCC[C@@H]1O | 5.6 | 3.9 | 3.1 | 4.5 | 2.8 | 1.4 | 7.9 | 100 | 9.9 | 1.7 | 10 | – | – | – | – | – | – | –
3 | O=C(Cn1cnc2cccnc2c1=O)[C@H]1NCC[C@@H]1O | 3.6 | 3.1 | 2.1 | 2.3 | 1.8 | 1.1 | 4.1 | 450 | 7.1 | 1.2 | 63 | > 10 | – | – | – | – | – | –
4 | O=C(Cn1cnc2ccncc2c1=O)[C@H]1NCC[C@@H]1O | 4.1 | 2.8 | 3.4 | 2.2 | 1.4 | 1 | 3 | 350 | 7.5 | 1 | 47 | > 10 | – | – | – | – | – | –
5 | O=C(Cn1cnc2cccc(F)c2c1=O)[C@H]1NCC[C@@H]1O | 5.3 | 5.9 | 3.9 | 8.1 | 5.7 | 2.5 | 6.2 | 400 | 6.3 | 1.1 | 63 | > 10 | – | – | – | – | – | –
6 | O=C(Cn1cnc2cccc(C(F)(F)F)c2c1=O)[C@H]1NCC[C@@H]1O | 11.2 | 4.7 | 2.5 | 6.3 | 2.7 | 3.2 | 7.4 | 400 | 6.7 | 0.95 | 60 | > 10 | – | – | – | – | – | –
7 | O=C(Cn1cnc2cccnc2c1=O)[C@H]1NCC[C@@H]1OCc1ccccc1 | 0.13 | 0.24 | 0.08 | 0.17 | 0.21 | 0.2 | 0.33 | 250 | 1.7 | 0.19 | 147 | – | 80 | 25 | 71 | 100 | – | –
8 | CCO[C@H]1CCN[C@@H]1C(=O)Cn1cnc2cccc(F)c2c1=O | 0.25 | 0.24 | 0.17 | 0.26 | 0.21 | 0.18 | 0.22 | 250 | 1.9 | 0.31 | 132 | – | 100 | 50 | 67 | 100 | – | –
9 | CC(C)O[C@H]1CCN[C@@H]1C(=O)Cn1cnc2cccc(C(F)(F)F)c2c1=O | 0.68 | 0.61 | 0.31 | 0.78 | 0.36 | 0.54 | 0.39 | 250 | 2.4 | 0.23 | 104 | – | – | – | – | – | – | –
10 | O=C(Cn1cnc2cccnc2c1=O)[C@H]1NCC[C@H]1O | 28.7 | 19.8 | 13.2 | 21.9 | 16.3 | 11.4 | 32.7 | – | – | – | – | – | – | – | – | – | – | –
11 | O=C(Cn1cnc2cccc(C(F)(F)F)c2c1=O)[C@H]1NCC[C@H]1O | 36.5 | 24.2 | 25.6 | 31.8 | 19.6 | 21.2 | 51.9 | – | – | – | – | – | – | – | – | – | – | –
12 | O=C(Cn1cnc2cccnc2c1=O)[C@@H]1NCC[C@H]1O | 3.7 | 3.3 | 2 | 2.4 | 1.9 | 1 | 4 | – | – | – | – | – | – | – | – | – | – | –
13 | O=C(Cn1cnc2cccc(C(F)(F)F)c2c1=O)[C@@H]1NCC[C@H]1O | 11 | 4.8 | 2.7 | 6.1 | 2.6 | 3.4 | 7.3 | – | – | – | – | – | – | – | – | – | – | –
14 | C[C@H]1[C@H](OC(=O)CCC(=O)O)O[C@@H]2O[C@@]3(C)CC[C@H]4[C@H](C)CC[C@@H]1[C@@]24OO3 [ARTESUNATE] | – | – | – | – | – | – | – | – | – | – | 37 | – | – | – | – | – | 0.55 | 6.8
15 | CCN(CC)CCCC(C)Nc1ccnc2cc(Cl)ccc12 (configuration not stated) [CHLOROQUINE] | – | – | – | – | – | – | – | – | 40 | 4.5 | – | – | – | – | – | – | – | –
16 | O=C(C[C@@H]1NCCC[C@H]1O)Cn1cnc2ccccc2c1=O [FEBRIFUGINE] | 4.2 | 2 | 3.1 | 2.1 | – | – | 5.4 | 35 | 12 | 2.3 | 3 | – | – | – | – | – | – | –
17 | OC(c1cc(C(F)(F)F)nc2c(C(F)(F)F)cccc12)C1CCCCN1 (configuration not stated) [MEFLOQUINE] | – | – | – | – | – | – | – | – | 9.9 | 1.1 | 61 | – | – | – | – | – | – | –
